The record followed here is ChEMBL document CHEMBL1123290, “Synthesis, antimalarial activity, and quantitative structure-activity relationships of tebuquine and a series of related 5-[(7-chloro-4-quinolinyl)amino]-3-[(alkylamino)methyl] [1,1'-biphenyl]-2-ols and N omega-oxides” (1986).

Type in all cases: functional
For assay [1], the system named is Plasmodium berghei. Briefly: Change in mean survival time for control (average 6.2 days) versus treated mice (Mus musculus) 72 hrs after 160 mg/kg subcutaneous dose.
The test system of assay [2] is Plasmodium berghei. The assay can be described thus: Antimalarial activity as 60-day survivors in infected mice (Mus musculus) after single 320mg/kg subcutaneous dose 72 hr post infection. A digest of the protocol:
(§1)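 Mice were infected with a normal drug-sensitive Plasmodium berghei strain. At 72 h postinfection each received one subcutaneous dose of compound dissolved or suspended in peanut oil, in five-mouse groups per dose. The read-out was the number of mice alive at 60 days postinfection, which were scored as cured.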

Assay [3] concerns Plasmodium berghei. The assay can be described thus: Change in mean survival time for control (average 6.2 days) versus treated mice (Mus musculus) 72 hrs after 5 mg/kg subcutaneous dose.
Assay [4] deals with Mus musculus. The assay can be described thus: Antimalarial activity of compound administered as a single subcutaneous dose of 5mg/kg, 72-h postinfection measured as number of mice (Mus musculus) surviving at 60 days postinfection. A digest of the protocol: as §1
Assay [5] has as its system Plasmodium berghei. Briefly: Difference in mean survival time in mice (Mus musculus) (control = 6.2 days) after single 40mg/kg subcutaneous dose 72hr post infection.
In assay [6] the test system is Plasmodium berghei. Briefly: Antimalarial activity as 60-day survivors in Plasmodium berghei infected mice (Mus musculus) after single 160mg/kg subcutaneous dose 72 hr post infection. Summed up: as §1
Assay [7] relates to Plasmodium berghei. Briefly: Change in mean survival time for control (average of 6.2 days) versus treated mice (Mus musculus) 72 hrs after 80 mg/kg subcutaneous dose.
The test system of assay [8] is Plasmodium berghei. The assay can be described thus: (§2) Change in mean survival time for control (average 6.2 days) versus treated mice (Mus musculus) 72 hrs after […] subcutaneous dose.
In assay [9] the test system is Mus musculus. The assay can be described thus: Antimalarial activity, administered as a single subcutaneous dose of 40 mg/kg, 72 hrs post infection measured as number of mice (Mus musculus) surviving at 60 days post infection. Summed up:
as §1

For assay [10], the system named is Plasmodium berghei. Briefly: Change in mean survival time for control (average 6.2 days) versus treated mice (Mus musculus) 72 hrs after 20 mg/kg subcutaneous dose.
Assay [11] relates to Mus musculus. Briefly: Antimalarial activity, administered as a single subcutaneous dose of 640 mg/kg, 72 hrs post infection measured as number of mice (Mus musculus) surviving at 60 days post infection. A digest of the protocol: as §1
Assay [12] relates to Mus musculus. Briefly: Antimalarial activity of compound administered as a single subcutaneous dose of 10mg/kg, 72 hrs post infection measured as number of mice (Mus musculus) surviving at 60 days post infection. A digest of the protocol:
as §1

Assay [13] deals with Mus musculus. The assay can be described thus: Antimalarial activity, administered as a single subcutaneous dose of 80 mg/kg, 72 hrs post infection measured as number of mice (Mus musculus) surviving at 60 days post infection. A digest of the protocol: as §1
For assay [14], the system named is Plasmodium berghei. Briefly: Change in mean survival time for control (average 6.2 days) versus treated mice (Mus musculus) 72 hrs after 10 mg/kg subcutaneous dose.
Assay [15] relates to Plasmodium berghei. The assay can be described thus: Change in mean survival time for control (average 6.2 days) versus treated mice (Mus musculus) 72 hrs after 320 mg/kg subcutaneous dose.
The test system of assay [16] is Plasmodium berghei. Briefly: Change in mean survival time for control (average 6.2 days) versus treated mice (Mus musculus) 72 hrs after […] subcutaneous dose.
In assay [17] the test system is Plasmodium berghei. The assay can be described thus: Change in mean survival time for control (average 6.2 days) versus treated mice (Mus musculus) 72 hrs after 640 mg/kg subcutaneous dose.
Assay [18] concerns Plasmodium berghei. The assay can be described thus: Antimalarial activity as 60-day survivors in infected mice (Mus musculus) after single 20 mg/kg subcutaneous dose 72hr post infection. Summed up:
as §1

Assay [19] deals with Plasmodium berghei. Briefly: Antimalarial activity in primary screen.
Assay [20] concerns Plasmodium berghei. The assay can be described thus: Change in mean survival time in control (average 6.2 days) versus treated mice (Mus musculus) after 80 mg/kg subcutaneous dose.
Assay [21] has as its system Plasmodium berghei. The assay can be described thus: Change in mean survival time for control (average 6.2 days) versus treated mice (Mus musculus) after 160 mg/kg subcutaneous dose.
Assay [22] deals with Plasmodium berghei. Briefly: Change in mean survival time of Plasmodium berghei infected mice (Mus musculus) after 5 mg/kg subcutaneous dose.
In assay [23] the test system is Plasmodium berghei. Briefly: Change in mean survival time of Plasmodium berghei infected mice (Mus musculus) after […] subcutaneous dose.
Assay [24] concerns Plasmodium berghei. Briefly: Difference in mean survival time of Plasmodium berghei infected mice (Mus musculus) after 10 mg/kg subcutaneous dose.
In assay [25] the test system is Plasmodium berghei. The description is as §2. This is another data set of the same source.
Assay [26] deals with Plasmodium berghei. The assay can be described thus: Change in mean survival time for control (average 6.2 days) versus treated mice (Mus musculus) after 320 mg/kg subcutaneous dose.
Assay [27] deals with Plasmodium berghei. Briefly: Change in mean survival time for control (average 6.2 days) versus treated mice (Mus musculus) after 40 mg/kg subcutaneous dose.
Assay [28] concerns Plasmodium berghei. Briefly: Change in mean survival time of Plasmodium berghei infected mice (Mus musculus) on 1.25 mg/kg subcutaneous dose.
Assay [29] concerns Plasmodium berghei. Briefly: Change in mean survival time for control (average 6.2 days) versus treated mice (Mus musculus) after 20 mg/kg subcutaneous dose.

In the case of `CCN(CC)Cc1cc(Nc2ccnc3cc(Cl)ccc23)cc(-c2cccnc2)c1O`, the “Delta MST” value with Plasmodium berghei [1] came to 18.8 days; in the assay on Plasmodium berghei [3] it was 10.6 days; with Plasmodium berghei [5], 20.3 days; with Plasmodium berghei [7], 19.6 days; in the assay with Plasmodium berghei [8] it was 1.8 days; in the assay on Plasmodium berghei [10], 13.6 days. Further, the “Delta MST” value in the assay on Plasmodium berghei [14] turned out to be 8.6 days; in the assay with Plasmodium berghei [15], 37.8 days; with Plasmodium berghei [16], 5.4 days; in the assay with Plasmodium berghei [17], 34.8 days. For the same compound, the “No. of mice cured” value in the assay with Plasmodium berghei [2] came out at 4; with Mus musculus [4] it was 1; in the assay on Plasmodium berghei [6] it was 4; with Mus musculus [9], 1; in the assay on Mus musculus [11], 3; in the assay on Mus musculus [12], 1. Moreover, the “No. of mice cured” value with Mus musculus [13] and in the assay on Plasmodium berghei [18] was 1 in each case. The compound further yielded an ED30 with Plasmodium berghei [19] of 31 mg/kg.
For `CCN(CC)Cc1cc(Nc2ccnc3cc(Cl)ccc23)cc(-c2cccc(F)c2)c1O`, the “Delta MST” value in the assay with Plasmodium berghei [1] is 14.8 days; in the assay on Plasmodium berghei [3] it was 5.6 days; in the assay on Plasmodium berghei [5] it was 25.1 days; in the assay with Plasmodium berghei [7] it was 12.8 days; in the assay with Plasmodium berghei [8] it was 0.4 days; with Plasmodium berghei [10] it was 23.6 days. For the same compound, the “Delta MST” value was 23.2 days in the assay with Plasmodium berghei [14], 13.8 days with Plasmodium berghei [15], 1.8 days in the assay on Plasmodium berghei [16] and 15.8 days in the assay with Plasmodium berghei [17]. Also, the “No. of mice cured” value with Plasmodium berghei [2] was 1; in the assay on Mus musculus [4], 1; in the assay on Plasmodium berghei [6], 3; in the assay on Mus musculus [9], 3; in the assay on Mus musculus [11], 3; with Mus musculus [13] it was 2. Besides, the “No. of mice cured” value in the assay with Plasmodium berghei [18] turned out to be 2. This compound also showed an ED30 in the assay on Plasmodium berghei [19] of 12.4 mg/kg.
Consider `CCN(CC)Cc1cc(Nc2cc[n+]([O-])c3cc(Cl)ccc23)cc(-c2ccc(C(F)(F)F)cc2)c1O`, for which the “Delta MST” value in the assay on Plasmodium berghei [20] stood at 19.7 days; in the assay with Plasmodium berghei [21], 13.2 days; with Plasmodium berghei [22] it was 13.6 days; in the assay with Plasmodium berghei [23], 2.6 days; in the assay with Plasmodium berghei [24], 27.9 days; in the assay with Plasmodium berghei [25] it was 16.5 days. Moreover, the “Delta MST” value in the assay with Plasmodium berghei [26] amounted to 12.7 days; in the assay on Plasmodium berghei [27], 28.6 days; in the assay with Plasmodium berghei [28], 0.2 days; with Plasmodium berghei [29], 33.6 days. Further, the “No. of mice cured” value was determined as 2 with Plasmodium berghei [2]; 3 with Plasmodium berghei [6]; 2 with Mus musculus [9]; 1 with Mus musculus [11]; 1 in the assay with Mus musculus [12]; 3 in the assay with Mus musculus [13]. The “No. of mice cured” value in the assay on Plasmodium berghei [18] turned out to be 2. This compound also showed an ED30 in the assay on Plasmodium berghei [19] of 7.4 mg/kg.
Regarding `CC(C)(C)NCc1cc(Nc2ccnc3cc(Cl)ccc23)cc(-c2ccc(Cl)cc2)c1O` [TEBUQUINE], the “Delta MST” value in the assay with Plasmodium berghei [1] turned out to be 14.9 days; in the assay with Plasmodium berghei [3], 11.4 days; in the assay with Plasmodium berghei [5] it was 19.9 days; in the assay on Plasmodium berghei [8], 0.3 days; in the assay on Plasmodium berghei [10] it was 14.9 days; in the assay with Plasmodium berghei [15] it was 16.4 days. Moreover, the “Delta MST” value in the assay on Plasmodium berghei [16] came out at 2.3 days; with Plasmodium berghei [17] it was 17.1 days. Moreover, the “No. of mice cured” value in the assay with Plasmodium berghei [2] is reported as 1; in the assay with Mus musculus [4] it was 1; with Plasmodium berghei [6], 2; in the assay on Mus musculus [9], 4; in the assay with Mus musculus [12], 2; in the assay with Mus musculus [13] it was 3. Further, the “No. of mice cured” value in the assay on Plasmodium berghei [18] amounted to 3.
